Reference: ChEMBL document CHEMBL3525900, “Pharmacokinetics, distribution, and metabolism of [14C]sunitinib in rats, monkeys, and humans” (Drug Metab Dispos, 2012)

Experiments:
Rattus norvegicus = assay: Apparent terminal half life as total radioactivity in female Sprague-Dawley rat plasma at 15 mg/kg, po administered as single dose by LC/MS/MS analysis; type: ADME, organism-based; set-up: dose 15 mg/kg, dosed compound name [14C]Sunitinib, route oral; conditions: in vivo
In short: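 Single dose of [14C]sunitinib L-malate as free base, 50 µCi/kg. IV dose was 5 mg/kg by tail vein in 5 females. Oral dose was 15 mg/kg by gavage in 3 females and 3 males. Total radioactivity was by scintillation counting. […] Cmax was read from raw data, t½ by log-linear regression, AUC by linear trapezoidal rule.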

Pancreas [1] = assay: Drug concentration in female albino rat pancreas assessed as radioactivity per gram of tissue at 20 mg/kg administered as single dose via gastric gavage measured after 3 hrs by autoradiographic analysis; type: ADME, organism-based; set-up: dose 20 mg/kg, dosed compound name [14C]Sunitinib; conditions: in vivo, po
In short: (§1)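 Sprague Dawley albino rats, ca 7-8 weeks old, dosed once by gastric gavage with [14C]sunitinib L-malate (15 mg freebase/kg, 100 µCi/kg). One male and one female killed by CO2 at 3, 6, 24, 72 and 168 h. Carcasses frozen in solid CO2/hexane, embedded and cut into 30 µm sagittal sections, then freeze-dried. Radioactivity quantified by whole-body autoradiography against standards by regression, background subtracted.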

Stomach = assay: Drug concentration in male Lister Hooded pigmented rat stomach assessed as radioactivity per gram of tissue at 20 mg/kg administered as single dose via gastric gavage measured after 24 hrs by autoradiographic analysis; type: ADME, organism-based; set-up: dose 20 mg/kg, dosed compound name [14C]Sunitinib; conditions: in vivo, po
Thymus = assay: Drug concentration in male Lister Hooded pigmented rat thymus assessed as radioactivity per gram of tissue at 20 mg/kg administered as single dose via gastric gavage measured after 24 hrs by autoradiographic analysis; type: ADME, organism-based; set-up: dose 20 mg/kg, dosed compound name [14C]Sunitinib; conditions: in vivo, po
Ovary = assay: Drug concentration in female albino rat ovary assessed as radioactivity per gram of tissue at 20 mg/kg administered as single dose via gastric gavage measured after 6 hrs by autoradiographic analysis; type: ADME, organism-based, Female gonad; set-up: dose 20 mg/kg, dosed compound name [14C]Sunitinib; conditions: in vivo, po; in short: as §1
Zone of skin [2] = assay: Drug concentration in male Lister Hooded pigmented rat abdomen skin assessed as radioactivity per gram of tissue at 20 mg/kg administered as single dose via gastric gavage measured after 168 hrs by autoradiographic analysis; type: ADME, organism-based; set-up: dose 20 mg/kg, dosed compound name [14C]Sunitinib; conditions: in vivo, po
Heart [3] = assay: Drug concentration in female albino rat heart assessed as radioactivity per gram of tissue at 20 mg/kg administered as single dose via gastric gavage measured after 6 hrs by autoradiographic analysis; type: ADME, organism-based; set-up: dose 20 mg/kg, dosed compound name [14C]Sunitinib; conditions: in vivo, po; in short: as §1
Adrenal [4] = assay: Drug concentration in male Lister Hooded pigmented rat adrenal assessed as radioactivity per gram of tissue at 20 mg/kg administered as single dose via gastric gavage measured after 336 hrs by autoradiographic analysis; type: ADME, organism-based; set-up: dose 20 mg/kg, dosed compound name [14C]Sunitinib; conditions: in vivo, po
Adrenal [5] = assay: Drug concentration in female albino rat adrenal assessed as radioactivity per gram of tissue at 20 mg/kg administered as single dose via gastric gavage measured after 3 hrs by autoradiographic analysis; type: ADME, organism-based; set-up: dose 20 mg/kg, dosed compound name [14C]Sunitinib; conditions: in vivo, po
In short: (§2)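 Sprague Dawley (albino) rats, ca 7-8 weeks old, received a single gastric-gavage dose of [14C]sunitinib L-malate at 20 mg/kg (15 mg freebase/kg, 100 µCi/kg). One animal per sex killed by CO2 at 3, 6, 24, 72 and 168 h, then frozen in CO2/hexane. 30 µm sagittal sections were cut and freeze-dried. Radioactivity per gram quantified by whole-body autoradiography using regression against standards. LOQ 0.04–0.06 µg freebase equiv/g.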

Liver [6] = assay: Drug concentration in female albino rat liver assessed as radioactivity per gram of tissue at 20 mg/kg administered as single dose via gastric gavage measured after 6 hrs by autoradiographic analysis; type: ADME, organism-based; set-up: dose 20 mg/kg, dosed compound name [14C]Sunitinib; conditions: in vivo, po; in short: as §1
[7] = Drug concentration in male albino rat bladder assessed as radioactivity per gram of tissue at 20 mg/kg administered as single dose via gastric gavage measured after 3 hrs by autoradiographic analysis; type: ADME, organism-based, Urinary bladder; set-up: dose 20 mg/kg, dosed compound name [14C]Sunitinib; conditions: in vivo, po
[8] = Drug concentration in female albino rat thyroid gland assessed as radioactivity per gram of tissue at 20 mg/kg administered as single dose via gastric gavage measured after 72 hrs by autoradiographic analysis; type: ADME, organism-based; set-up: dose 20 mg/kg, dosed compound name [14C]Sunitinib; conditions: in vivo, po
[9] = Drug concentration in female Lister Hooded pigmented rat brown fat assessed as radioactivity per gram of tissue at 20 mg/kg administered as single dose via gastric gavage measured after 24 hrs by autoradiographic analysis; type: ADME, organism-based, Brown adipose tissue; set-up: dose 20 mg/kg, dosed compound name [14C]Sunitinib; conditions: in vivo, po
In short: (§3)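 Lister Hooded (pigmented) rats, ca 7-8 weeks old, acclimated 7 days, given [14C]sunitinib L-malate by gastric gavage at 20 mg/kg (15 mg freebase/kg, 100 µCi/kg). One male and one female killed by CO2 at 24, 72, 168 and 336 h. Carcasses frozen in solid CO2/hexane and embedded in frozen cellulose. 30 µm sagittal cryosections were freeze-dried. Tissue radioactivity measured by quantitative whole-body autoradiography against calibration standards, with background subtracted.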

Pancreas [10] = assay: Drug concentration in male albino rat pancreas assessed as radioactivity per gram of tissue at 20 mg/kg administered as single dose via gastric gavage measured after 24 hrs by autoradiographic analysis; type: ADME, organism-based; set-up: dose 20 mg/kg, dosed compound name [14C]Sunitinib; conditions: in vivo, po
Brain = assay: Drug concentration in male albino rat brain assessed as radioactivity per gram of tissue at 20 mg/kg administered as single dose via gastric gavage measured after 72 hrs by autoradiographic analysis; type: ADME, organism-based; set-up: dose 20 mg/kg, dosed compound name [14C]Sunitinib; conditions: in vivo, po
Liver [11] = assay: Drug concentration in male albino rat liver assessed as radioactivity per gram of tissue at 20 mg/kg administered as single dose via gastric gavage measured after 72 hrs by autoradiographic analysis; type: ADME, organism-based; set-up: dose 20 mg/kg, dosed compound name [14C]Sunitinib; conditions: in vivo, po
[12] = Drug concentration in male albino rat preputial gland assessed as radioactivity per gram of tissue at 20 mg/kg administered as single dose via gastric gavage measured after 72 hrs by autoradiographic analysis; type: ADME, organism-based; set-up: dose 20 mg/kg, dosed compound name [14C]Sunitinib; conditions: in vivo, po
Zone of skin [13] = assay: Drug concentration in male albino rat abdomen skin assessed as radioactivity per gram of tissue at 20 mg/kg administered as single dose via gastric gavage measured after 72 hrs by autoradiographic analysis; type: ADME, organism-based; set-up: dose 20 mg/kg, dosed compound name [14C]Sunitinib; conditions: in vivo, po
[14] = Drug concentration in female albino rat salivary gland assessed as radioactivity per gram of tissue at 20 mg/kg administered as single dose via gastric gavage measured after 24 hrs by autoradiographic analysis; type: ADME, organism-based; set-up: dose 20 mg/kg, dosed compound name [14C]Sunitinib; conditions: in vivo, po; in short: as §1
[15] = Drug concentration in female albino rat bone marrow assessed as radioactivity per gram of tissue at 20 mg/kg administered as single dose via gastric gavage measured after 72 hrs by autoradiographic analysis; type: ADME, organism-based; set-up: dose 20 mg/kg, dosed compound name [14C]Sunitinib; conditions: in vivo, po; in short: as §2
[16] = Drug concentration in male albino rat uveal tract assessed as radioactivity per gram of tissue at 20 mg/kg administered as single dose via gastric gavage measured after 6 hrs by autoradiographic analysis; type: ADME, organism-based; set-up: dose 20 mg/kg, dosed compound name [14C]Sunitinib; conditions: in vivo, po
Heart [17] = assay: Drug concentration in male albino rat heart assessed as radioactivity per gram of tissue at 20 mg/kg administered as single dose via gastric gavage measured after 24 hrs by autoradiographic analysis; type: ADME, organism-based; set-up: dose 20 mg/kg, dosed compound name [14C]Sunitinib; conditions: in vivo, po
[18] = Drug concentration in female Lister Hooded pigmented rat salivary gland assessed as radioactivity per gram of tissue at 20 mg/kg administered as single dose via gastric gavage measured after 24 hrs by autoradiographic analysis; type: ADME, organism-based; set-up: dose 20 mg/kg, dosed compound name [14C]Sunitinib; conditions: in vivo, po; in short: as §3
Spleen = assay: Drug concentration in female Lister Hooded pigmented rat spleen assessed as radioactivity per gram of tissue at 20 mg/kg administered as single dose via gastric gavage measured after 24 hrs by autoradiographic analysis; type: ADME, organism-based; set-up: dose 20 mg/kg, dosed compound name [14C]Sunitinib; conditions: in vivo, po; in short: as §3
Zone of skin [19] = assay: Drug concentration in female Lister Hooded pigmented rat abdomen skin assessed as radioactivity per gram of tissue at 20 mg/kg administered as single dose via gastric gavage measured after 72 hrs by autoradiographic analysis; type: ADME, organism-based; set-up: dose 20 mg/kg, dosed compound name [14C]Sunitinib; conditions: in vivo, po
In short: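 Pigmented Lister Hooded rats, 7-8 weeks old, received [14C]sunitinib L-malate by gavage at 20 mg/kg (15 mg freebase/kg, 100 µCi/kg). One rat per sex was killed by CO2 at each of 24, 72, 168 and 336 h. Carcasses were frozen in solid CO2/hexane and cut into 30 µm sagittal sections, then freeze-dried. Tissue radioactivity was quantified by whole-body autoradiography calibrated against standards by regression (LOQ 0.04–0.06 µg eq/g).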

Liver [20] = assay: Drug concentration in female albino rat liver assessed as radioactivity per gram of tissue at 20 mg/kg administered as single dose via gastric gavage measured after 72 hrs by autoradiographic analysis; type: ADME, organism-based; set-up: dose 20 mg/kg, dosed compound name [14C]Sunitinib; conditions: in vivo, po; in short: as §1

t1/2 lambda z (Rattus norvegicus): 9 h | Radiolabel recovery (Pancreas [1]): 13.45 ugequiv | Radiolabel recovery (Stomach): 0.67 ugequiv | Radiolabel recovery (Thymus): 0.67 ugequiv | Radiolabel recovery (Ovary): 11.63 ugequiv | Radiolabel recovery (Zone of skin [2]): 0.58 ugequiv | Radiolabel recovery (Heart [3]): 6.18 ugequiv | Radiolabel recovery (Adrenal [4]): 0.16 ugequiv | Radiolabel recovery (Adrenal [5]): 29.98 ugequiv | Radiolabel recovery (Liver [6]): 15.16 ugequiv | Radiolabel recovery [7]: 3.22 ugequiv | Radiolabel recovery [8]: 0.26 ugequiv | Radiolabel recovery [9]: 0.73 ugequiv | Radiolabel recovery (Pancreas [10]): 1.68 ugequiv | Radiolabel recovery (Brain): 0.07 ugequiv | Radiolabel recovery (Liver [11]): 0.24 ugequiv | Radiolabel recovery [12]: 0.13 ugequiv | Radiolabel recovery (Zone of skin [13]): 0.27 ugequiv | Radiolabel recovery [14]: 2.65 ugequiv | Radiolabel recovery [15]: 0.1 ugequiv | Radiolabel recovery [16]: 5.08 ugequiv | Radiolabel recovery (Heart [17]): 0.36 ugequiv | Radiolabel recovery [18]: 1.66 ugequiv | Radiolabel recovery (Spleen): 2.79 ugequiv | Radiolabel recovery (Zone of skin [19]): 0.26 ugequiv | Radiolabel recovery (Liver [20]): 0.37 ugequiv
SMILES: CCN(CC)CCNC(=O)c1c(C)[nH]c(/[14CH]=C2\C(=O)Nc3ccc(F)cc32)c1C.O=C(O)C[C@H](O)C(=O)O
